Test results reported in ChEMBL document CHEMBL1938363, “Synthesis of dihydrofuran-fused perhydrophenanthrenes having a phenolic hydroxyl group as a novel anti-Alzheimer's disease agent” (Bioorg Med Chem Lett, 2012).
Calls of active or inactive are those of the source. The calls are words filed in the database; no cut-off is given here.

Assays:
[1] = Inhibition of amyloid beta (25 to 35)-mediated damage in Sprague-Dawley rat neurons assessed as dendritic extension at 1 uM treated 4 days after amyloid beta-challenge measured after 4 days by immunostaining method
Summary of the method: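 Rat cortical neurons were exposed to Aβ for 4 days before the test compounds were added. Dendrite length was quantified after a further 4 days. The vehicle control was 0.1% DMSO given to Aβ-exposed cells, and the normal control was cells without Aβ treatment.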

[2] = Inhibition of amyloid beta (1 to 42)-mediated damage in Sprague-Dawley rat neurons assessed as dendritic extension at 1 uM administered 3 days after amyloid beta-challenge measured after 5 days by immunostaining method
[3] = Inhibition of amyloid beta (1 to 42)-mediated damage in Sprague-Dawley rat neurons assessed as axonal extension at 1 uM treated 3 days after amyloid beta-challenge measured after 5 days by immunostaining method

Compound | inhibition [1] | inhibition [2] | inhibition [3]
CC(C)[Si](Oc1ccc2c(c1)C[C@H]1OC=C3[C@H]1[C@@]2(C#N)CCC31OCCO1)(C(C)C)C(C)C | inactive | – | –
COc1cc2c(cc1O)C[C@H]1OC=C3[C@H]1[C@@]2(C#N)CCC31OCCO1 | – | Active | Active
N#C[C@]12CCC3(OCCO3)C3=CO[C@H](Cc4cc(OS(=O)(=O)C(F)(F)F)ccc41)[C@@H]32 | inactive | – | –
N#C[C@]12CCC3(OCCO3)C3=CO[C@H](Cc4cc(OCc5ccccc5)ccc41)[C@@H]32 | inactive | – | –
N#C[C@]12CCC3(OCCO3)C3=CO[C@H](Cc4cc(-c5ccccc5)ccc41)[C@@H]32 | inactive | – | –
N#C[C@]12CCC3(OCCO3)C3=CO[C@H](Cc4cc(OC(F)(F)F)ccc41)[C@@H]32 | inactive | – | –
N#C[C@]12CCC3(OCCO3)C3=CO[C@H](Cc4ccc(O)cc41)[C@@H]32 | – | Active | Active
N#C[C@]12CCC3(OCCO3)C3=CO[C@H](Cc4cc(OCc5cc(F)cc(F)c5)ccc41)[C@@H]32 | inactive | – | –
N#C[C@]12CCC3(OCCO3)C3=CO[C@H](Cc4cc(O)ccc41)[C@@H]32 | Active | Active | –
COc1cc2c(cc1O)[C@]1(C#N)CCC3(OCCO3)C3=CO[C@H](C2)[C@@H]31 | – | Active | Active
